In ChEMBL document CHEMBL1150274 (Bioorg Med Chem, 2008):
Active and inactive are the calls of the source. The calls are words filed in the database; no cut-off is given here.

Key:
[1] = biological target: Delta-type opioid receptor (Homo sapiens, UniProt P41143); experiment: Displacement of [3H]naltrindole from human delta opioid receptor expressed in CHO cells; type: cell-based
[2] = biological target: T1, Kappa-type opioid receptor (Homo sapiens, UniProt P41145); experiment: Displacement of [3H]U69,593 from human kappa opioid receptor expressed in CHO cells; type: cell-based
Mu-type opioid receptor [3] = biological target: T2, Mu-type opioid receptor (Homo sapiens, UniProt P35372); experiment: Displacement of [3H]DAMGO from human mu opioid receptor expressed in CHO cells; type: cell-based
Mu-type opioid receptor [4] = biological target: T2, Mu-type opioid receptor; experiment: Antagonist activity at human mu opioid receptor expressed in CHO cells assessed as inhibition of DAMGO-stimulated [35S]GTPgammaS binding; type: functional, cell-based
[5] = biological target: T1, Kappa-type opioid receptor; experiment: Antagonist activity at human kappa opioid receptor expressed in CHO cells assessed as inhibition of U50,488-stimulated [35S]GTPgammaS binding; type: functional, cell-based
Outline: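 κ-receptor CHO membranes were incubated with compound in the presence of 100 nM U50,488 in a [35S]GTPγS binding assay.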

Mu-type opioid receptor [6] = biological target: T2, Mu-type opioid receptor; experiment: Activity at human mu opioid receptor expressed in CHO cells assessed as stimulation of [35S]GTPgammaS binding relative to basal level; type: functional, cell-based
Outline: (§1)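 Twelve compound concentrations were incubated with CHO membranes (κ 15 μg, μ 7.5 μg) and 0.080 nM [35S]GTPγS for 60 min at 30°C. Nonspecific binding was defined with 10 μM GTPγS. Samples were filtered and counted. Emax was taken with basal set at 0%, with EC50. Mean ± SEM, ≥3 experiments in triplicate.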

[7] = biological target: T1, Kappa-type opioid receptor; experiment: Activity at human kappa opioid receptor expressed in CHO cells assessed as stimulation of [35S]GTPgammaS binding relative to basal level; type: functional, cell-based; outline: as §1
[8] = biological target: T1, Kappa-type opioid receptor; experiment: Activity at human kappa opioid receptor expressed in CHO cells assessed as stimulation of [35S]GTPgammaS binding; type: functional, cell-based; outline: as §1

T1 sequence (P41145 whole entry): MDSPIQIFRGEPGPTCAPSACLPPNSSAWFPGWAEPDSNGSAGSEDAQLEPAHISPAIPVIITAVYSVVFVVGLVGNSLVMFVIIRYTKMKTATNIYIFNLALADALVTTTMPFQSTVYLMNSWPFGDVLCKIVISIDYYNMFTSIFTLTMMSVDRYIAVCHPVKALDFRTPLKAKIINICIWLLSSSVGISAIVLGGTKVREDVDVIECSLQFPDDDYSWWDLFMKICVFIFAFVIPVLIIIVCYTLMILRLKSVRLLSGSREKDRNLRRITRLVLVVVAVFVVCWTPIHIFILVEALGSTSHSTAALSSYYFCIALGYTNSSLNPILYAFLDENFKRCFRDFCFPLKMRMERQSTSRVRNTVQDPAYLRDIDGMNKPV
T2 sequence (P35372 whole entry): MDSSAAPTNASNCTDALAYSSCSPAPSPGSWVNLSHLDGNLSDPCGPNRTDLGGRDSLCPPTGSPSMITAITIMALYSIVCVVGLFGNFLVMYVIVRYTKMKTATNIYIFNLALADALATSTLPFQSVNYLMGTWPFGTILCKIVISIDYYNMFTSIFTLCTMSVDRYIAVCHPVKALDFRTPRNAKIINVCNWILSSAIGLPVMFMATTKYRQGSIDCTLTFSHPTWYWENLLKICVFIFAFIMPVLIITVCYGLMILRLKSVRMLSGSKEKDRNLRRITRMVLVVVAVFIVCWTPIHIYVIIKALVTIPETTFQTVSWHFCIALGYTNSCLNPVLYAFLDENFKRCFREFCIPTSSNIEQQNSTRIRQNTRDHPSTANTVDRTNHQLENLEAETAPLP
Chain of Delta-type opioid receptor (P41143 whole entry): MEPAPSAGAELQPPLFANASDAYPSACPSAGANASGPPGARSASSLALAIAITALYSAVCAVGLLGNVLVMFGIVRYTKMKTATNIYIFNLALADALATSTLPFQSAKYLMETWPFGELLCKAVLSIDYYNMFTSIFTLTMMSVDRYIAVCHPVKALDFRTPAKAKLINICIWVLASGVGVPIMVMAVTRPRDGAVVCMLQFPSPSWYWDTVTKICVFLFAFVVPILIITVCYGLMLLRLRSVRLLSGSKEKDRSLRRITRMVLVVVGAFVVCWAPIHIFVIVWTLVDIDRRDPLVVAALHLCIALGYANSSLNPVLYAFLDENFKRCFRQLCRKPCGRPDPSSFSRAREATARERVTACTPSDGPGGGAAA

Row | SMILES | Ki [1] [µM] | Ki [2] [µM] | Ki (Mu-type opioid receptor [3]) [µM] | IC50 (Mu-type opioid receptor [4]) [µM] | Imax (Mu-type opioid receptor [4]) [%] | IC50 [5] [µM] | Imax [5] [%] | Emax (Mu-type opioid receptor [6]) [%] | Emax [7] [%] | Activity [5] | EC50 [8] [µM]
1 | C[C@H]1C2Cc3cc4ncnc(N)c4cc3[C@@]1(C)CCN2CC1CC1 (mixture of isomers) | > 10 | 0.56 | 0.89 | – | – | – | – | – | – | – | –
2 | C[C@H]1C2Cc3ccc4c(NCc5ccccc5)ncnc4c3[C@@]1(C)CCN2CC1CC1 (mixture of isomers) | 1.5 | 0.24 | 0.044 | – | – | – | – | – | – | – | –
3 | C[C@H]1C2Cc3ccc4c(N)ncnc4c3[C@@]1(C)CCN2CC1CC1 (mixture of isomers) | 0.12 | 0.001 | 0.00055 | 0.028 | 88 | 1.3 | 75 | 0.64 | 6.3 | – | –
4 | C[C@H]1C2Cc3cc([N+](=O)[O-])c(C(N)=O)cc3[C@@]1(C)CCN2CC1CC1 (mixture of isomers) | 0.73 | 0.11 | 0.63 | – | – | – | – | – | – | – | –
5 | C[C@H]1C2Cc3cc4ncnc(NCc5ccccc5)c4cc3[C@@]1(C)CCN2CC1CC1 (mixture of isomers) | 1 | 0.048 | 0.088 | – | – | – | – | – | – | – | –
6 | C[C@H]1C2Cc3cc4ncnc(NCCc5ccc(-c6ccccc6)cc5)c4cc3[C@@]1(C)CCN2CC1CC1 (mixture of isomers) | 0.41 | 0.14 | 0.028 | – | – | – | – | – | – | – | –
7 | C[C@H]1C2Cc3ccc(O)c([N+](=O)[O-])c3[C@@]1(C)CCN2CC1CC1 (mixture of isomers) | 1.9 | 0.0032 | 0.032 | – | – | – | – | – | – | – | –
8 | C[C@H]1C2Cc3ccc(C(N)=O)c([N+](=O)[O-])c3[C@@]1(C)CCN2CC1CC1 (mixture of isomers) | 0.22 | 0.034 | 0.02 | – | – | – | – | – | – | – | –
9 | C[C@H]1C2Cc3ccc(C(N)=O)c(N)c3[C@@]1(C)CCN2CC1CC1 (mixture of isomers) | 0.035 | 0.0007 | 0.00055 | 0.031 | 93 | – | – | 4.6 | 38 | inactive | 0.015
10 | C[C@H]1C2Cc3cc([N+](=O)[O-])c(O)cc3[C@@]1(C)CCN2CC1CC1 (mixture of isomers) | > 10 | 0.58 | 3.8 | – | – | – | – | – | – | – | –
11 | C[C@H]1C2Cc3cc4cc[nH]c(=O)c4cc3[C@@]1(C)CCN2CC1CC1 (mixture of isomers) | 0.074 | 0.00074 | 0.0055 | 0.85 | 69 | – | – | 27 | 91 | inactive | 0.06
12 | C[C@H]1C2Cc3ccc4c(NCCc5ccc(-c6ccccc6)cc5)ncnc4c3[C@@]1(C)CCN2CC1CC1 (mixture of isomers) | 0.052 | 0.0086 | 0.0069 | – | – | – | – | – | – | – | –
